# Reference: article PMC3983135 (Bioconjugate Chemistry, 2014)
# “And” between values parts separate entries of the source, which are not always exact repeats. Equal entries are not always repeated.
# Experiment: CRRL conjugation kinetics of BQ with methoxyamine by UV–vis spectroscopy
# Assay type: physicochemical
# Conditions: PBS, room temperature
# In short: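 BQ (200 μM) was reacted with excess methoxyamine (100 mM and other concentrations) in Dulbecco's PBS at room temperature. Readings were taken in quartz cells, starting immediately after mixing. Repeated UV-vis spectra tracked BQ at 248 nm and QO at 320 nm. Both traces were fitted to pseudo-first-order exponentials to give k′, and the slope of k′ versus [methoxyamine] gave the second-order rate constant.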
structure (smiles),measurement,setting,value
"O=C1C=CC(=O)C=C1 [BQ, benzoquinone]",pseudo-first-order k′ of conversion of BQ to QO,"BQ 200 μM, methoxyamine 100 mM, UV–vis (248 and 320 nm)",4.2 × 10^–3 s^–1
same,second-order rate constant k for CRRL conjugation (BQ with CH3ONH2 to QO),"from plot of k′ versus [methoxyamine], UV–vis",3.4 × 10^–2 (±6.5 × 10^–4) M^–1s^–1 and 3.41 × 10^–2 (±6.5 × 10^–4) M^–1s^–1
